Insulin prom inh – TRM-6 insulin promoter activity inhibition. actives 0.9% (n = 130,000). AID 1273. inhibition, % at 2 µM. TRM-6 cells (human fetal islet line), insulin promoter-eGFP reporter, imaging; reporter expression induced with tamoxifen;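 active = inhibition above the mean plus 3 SD, with well images judged a real hit on visual review, cut at about 60% in these data, passing the limit was not always enough; inconclusive = inhibition over the cutoff but images rejected on review; inactive = inhibition not above the cutoff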
Yeast growth inh – reduces growth of yeast BB579 in restrictive medium. S. cerevisiae BB579 growth, OD615, 48 h. inhibition, % at 10 µM. actives 0.51% (n = 140,000). AID 804;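 active = inhibition above a set limit, 3 SD over the mean compound inhibition, cut at about 44% in these data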
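Test system: Saccharomyces cerevisiae DeaD strain BB579, replicative lifespan model yeast | Buffer or medium: Restrictive CSMM-D medium | Doses: One dose, 10 µM compound with 0.25% DMSO | Incubation: 48 h exposure, 30 °C | Detection: Culture absorbance at 615 nm | Control set: Amphotericin B at 10 µg/mL as positive control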
RAM network inh – inhibitors of the yeast RAM network; actives 1.8% (n = 190,000); S. cerevisiae dse1pr::URA3 reporter, 5-FOA growth OD615, 2 d; analog-sensitive cbk1-as2 kinase mutant strain; inhibition, % at 50 µM;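 active = inhibition above a set limit, 3 SD over mean compound inhibition, cut at about 8.4% in these data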;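 note: 0% = DMSO-only wells with no growth and 100% = 10 µM 1-NA-PP1 full growth; inhibition rescues growth on 5-FOA so higher OD means more RAM inhibition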
Yeast life ext – yeast lifespan extension; S. cerevisiae growth with nicotinamide, OD615; deaD strain in restrictive glucose medium; inhibition of the nicotinamide effect, % at 10 µM; actives 0.68% (n = 130,000); AID 775;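 active = inhibition above a set limit, placed 3 SD over the median of all compounds, cut at about 26% in these data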;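 note: 0% = nicotinamide-treated wells and 100% = cells grown without nicotinamide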
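Test system – modified budding yeast, DeaD strain · Compound – single dose 10 µM compound, 0.25% DMSO · Times – culture preincubation 4 h, compound exposure 48 h, both 30 °C · Detection – optical density (absorbance) at 615 nm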
Ins promoter up – MIN6 insulin promoter up-regulation; MIN6 insulin promoter-GFP reporter, high-content imaging; active compounds read high; AID 1625; actives 0.3% (n = 190,000); z-score at 5 µM;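 active = z-score above 3 at 5 µM with at least 500 cells counted in the well; inconclusive = wells under 500 cells, flagged as cytotoxic or low count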
* hit, by the source's call; ? = inconclusive; nt = not tested or not shown. A selection: hits, their analogues and other compounds. The true share with any hit is near 3%.

SMILES | Insulin prom inh | Yeast growth inh | RAM network inh | Yeast life ext | Ins promoter up
COc1ccc(C(C)C)cc1S(=O)(=O)N1CC(C)OC(C)C1 (stereo not given) | nt | nt | 0.6 | nt | 0.34
CCc1nc(NC(C)(C)C)c2cnn(-c3ccccc3)c2n1 | nt | nt | nt | nt | -0.05
CCOc1ccc(-n2c(SCC(=O)c3c(N)n(C)c(=O)n(C)c3=O)nnc2-c2cccnc2)cc1 | 21.6 | -38.5 | 9.1* | 5.5 | -0.07
COc1ccc(/C(=N\O)c2ncc(C(F)(F)F)cc2Cl)cc1 | 12.5 | -29.8 | 0.5 | -15.0 | nt
C/C(=N\Nc1ccc(Cl)cc1)c1ccccn1 | 16.2 | 92.0* | 0.0 | -16.6 | -0.05
CN(C)c1ccnc(SCc2ccccc2Cl)c1C#N | 72.7* | -50.0 | 2.9 | -16.9 | -0.38
COc1ccc(N=Cc2c(O)ccc3ccccc23)cc1 | nt | nt | -1.9 | nt | -0.65
CC1CCCCC1NS(=O)(=O)c1ccc(-n2cnnn2)cc1 (stereo not given) | 38.5 | -24.3 | 2.0 | 46.3* | -0.72
CCOC(=O)c1cc(-c2ccccc2)sc1NC(=O)C(C)Sc1nnc(C)s1 (stereo not given) | 0.0 | -5.9 | 11.3* | 4.7 | -1.36
CCn1c(N2CCN(C(=S)Nc3ccc(OC)cc3)CC2)nc2ccccc21 | nt | nt | 1.1 | nt | -0.69
CC(C)(C)c1n[nH]c2c1CCCC2 | 38.5 | -40.6 | 0.3 | 28.0* | 0.23
CSCC(CO)NS(=O)(=O)c1ccc(C)cc1 (stereo not given) | nt | nt | nt | nt | -0.35
COc1ccccc1Cn1c(=O)c2ccccc2n2c(SCc3csc(C)n3)nnc12 | nt | -82.3 | 2.8 | -7.8 | 0.28
CCCn1c(Nc2nc3ccccc3n2C)nc2ccccc21 | nt | 89.8* | -0.3 | -29.7 | -0.19
COc1nc(-c2ccccc2)ccc1-c1noc(-c2ccco2)n1 | -2.7 | -36.4 | 7.9 | -23.3 | -0.15
CC1=NN(c2nc(-c3ccc(C)cc3)cs2)C(=O)C1N=Nc1ccc2ccccc2c1 (stereo not given) | 13.3 | -45.0 | 10.6* | -1.5 | -0.33
Cc1ccc(NC(=O)C2CC(=O)n3c(nc4ccccc43)N2)cc1Cl (stereo not given) | 73.3* | nt | 4.0 | nt | -0.43
C1=C(c2ccccc2)Nc2nnnn2C1 | 22.6 | -27.1 | 1.1 | -17.6 | 3.1*
COc1ccc(C2C=C(c3ccccc3)Nc3nnnn32)cc1 (stereo not given) | nt | -2.3 | 7.5 | -22.2 | -1.29
CCCC1=C(C(=O)OCC)C(c2cccs2)n2ncnc2N1 (stereo not given) | nt | nt | nt | nt | -0.1
CC(C)C(C(=O)O)N1C(=O)/C(=C/c2cccn2C)SC1=S (stereo not given) | 20.0 | -34.0 | -0.8 | 41.5* | 0.71
COCCOc1cc(NC(=O)c2cccc(OC)c2)c(Cl)cc1Cl | 6.2 | nt | 1.2 | nt | -0.07
CCOC(=O)C1C(=O)C=C(c2ccc(C)cc2)CC1c1ccccc1 (stereo not given) | nt | nt | 2.8 | nt | -0.36
CC[C@@H](C(=O)n1nc(C)cc1C)[C@H](NS(=O)(=O)c1ccc(C)cc1)c1ccccc1 | -43.7 | -15.5 | 10.0* | 12.1 | -0.3
CC(C)C(=O)Nc1ccc2c(c1)nc1n2CCSC1 | 75.7* | -37.6 | 0.9 | -5.8 | 0.55
SMILES | Insulin prom inh | Yeast growth inh | RAM network inh | Yeast life ext | Ins promoter up
O=C(/C=C/c1cccc([N+](=O)[O-])c1)c1cccs1 | 37.5 | -10.1 | 3.2 | 28.2* | -0.06
COc1ccc(OCCn2cc(/C(N)=N/O)c3ccccc32)cc1 | -28.6 | -50.2 | 2.1 | -13.7 | 3.09*
CC1=Nc2ccccc2/C1=C\c1nc(-c2ccc(F)cc2)oc1O | 34.3 | -32.0 | 8.6* | -15.3 | 0.67
Cc1ccc(C(=O)N2CCc3ccccc32)o1 | -27.3 | -13.9 | 0.8 | 0.5 | -0.13
Cc1ccsc1/C=C1\SC(=S)N(CC2CCCO2)C1=O (stereo not given) | nt | nt | 2.1 | nt | 0.2
CC1(C)Cc2c(C#N)c(N3CCN(C(=O)c4ccccc4)CC3)nc(Cc3ccccc3)c2CO1 | 24.1 | -2.4 | 0.2 | -7.1 | 0.06
Cc1cc(N2CCN(C)CC2)nc2ccc(NC(=S)N3CCCCC3)cc12 | nt | nt | -0.4 | nt | 1.52
CCOc1ccc(/C=N/OCC(=O)NC(c2ccccc2)c2ccccc2)cc1 | -18.9 | -31.3 | 10.5* | 6.8 | ?
COc1cc(OC)cc(C(=O)N[C@H](C(=O)Nc2nc(-c3ccc(F)c(F)c3)cs2)C(C)C)c1 | -37.5 | nt | 2.9 | nt | 0.5
O=C(Nc1c2c(nc3ccccc13)CCCC2)c1ccccc1F | 64.3* | -7.4 | -0.7 | -1.1 | 0.4
